Data set [1] relates to CT26. Put plainly: Antimetastatic activity against GFP-fused mouse CT26 cells allografted in Balb/c mouse assessed as reduction in relative fluorescence at 1.13 mg/kg, ip administered daily for 15 days by fluorescence-based assay. The format is functional, organism-based. In outline:
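After iv GFP-CT-26 implantation (10^6 cells) in male Balb/c and daily ip dosing Days 1–15, lungs were removed on Day 16. Whole-lung GFP was imaged with 488 nm excitation (em 520) and quantified over a 20×20 mm2 area per lung. Non-implanted lungs served as background.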

Another data set deals with Prothrombin (Homo sapiens, UniProt P00734). Put plainly: Inhibition of human thrombin preincubated for 15 mins followed by chromogenic substrate addition.
Data set [2] deals with Urokinase-type plasminogen activator (Homo sapiens, UniProt P00749). Kind of data set: Inhibition of human uPA preincubated for 15 mins followed by chromogenic substrate addition.
Data set [3] in a line: Stability in 75% mouse plasma assessed as protease-mediated compound degradation measured within 8 hrs. The format is ADME, cell-free. A digest of the protocol: (§1)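 Peptide was preincubated in 75% murine plasma for 0–24 h (sampled at 0, 2, 8 and 24 h). Residual uPA-inhibitory activity was then measured and expressed as IC50.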
Data set [4] concerns the target T1, Urokinase-type plasminogen activator (Mus musculus, UniProt P06869). Put plainly: Inhibition of uPA in presence of 75% mouse […] measured at 24 hrs. A digest of the protocol: as §1
For data set [5], the target named is Urokinase-type plasminogen activator (Mus musculus) (UniProt P06869). Kind of data set: Inhibition of the intrinsic peri-cellular uPA in mouse CT26 cells assessed as reduction in cell invasion at 33 to 100 uM by Transwell invasion assay relative to control.
Chain of Urokinase-type plasminogen activator (Mus musculus) (P06869 21-178 limits assumed): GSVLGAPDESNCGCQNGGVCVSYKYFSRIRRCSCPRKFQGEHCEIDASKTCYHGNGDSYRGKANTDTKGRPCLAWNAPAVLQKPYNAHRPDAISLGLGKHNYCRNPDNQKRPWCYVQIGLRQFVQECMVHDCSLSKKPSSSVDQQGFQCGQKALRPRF
Chain of Urokinase-type plasminogen activator (Mus musculus) (P06869 180-433 limits assumed): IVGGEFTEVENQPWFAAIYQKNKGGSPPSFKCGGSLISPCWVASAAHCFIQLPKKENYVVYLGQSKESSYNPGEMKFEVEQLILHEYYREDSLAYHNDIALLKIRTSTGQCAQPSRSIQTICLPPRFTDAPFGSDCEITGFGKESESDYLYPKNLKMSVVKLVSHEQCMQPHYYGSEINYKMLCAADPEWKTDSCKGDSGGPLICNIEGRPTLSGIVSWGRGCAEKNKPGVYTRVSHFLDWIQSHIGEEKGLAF
A short description of data set [6]: Drug level in blood of GFP-fused mouse CT26 cells allografted in Balb/c mouse at 11.3 mg/kg, ip administered daily for 15 days. It counts as ADME, organism-based. Conditions: read-out: Drug uptake.
The target in data set [7] is Vitamin K-dependent protein C (Homo sapiens, UniProt P04070). Kind of data set: Inhibition of human activated protein C preincubated for 15 mins followed by chromogenic substrate addition.
Chain of Vitamin K-dependent protein C (P04070 43-197 limits assumed): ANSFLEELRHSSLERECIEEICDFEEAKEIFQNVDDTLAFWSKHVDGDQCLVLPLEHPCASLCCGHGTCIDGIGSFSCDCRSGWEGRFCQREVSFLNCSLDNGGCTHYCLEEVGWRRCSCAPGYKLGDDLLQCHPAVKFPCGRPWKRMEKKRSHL
Chain of Vitamin K-dependent protein C (P04070 212-461 limits assumed): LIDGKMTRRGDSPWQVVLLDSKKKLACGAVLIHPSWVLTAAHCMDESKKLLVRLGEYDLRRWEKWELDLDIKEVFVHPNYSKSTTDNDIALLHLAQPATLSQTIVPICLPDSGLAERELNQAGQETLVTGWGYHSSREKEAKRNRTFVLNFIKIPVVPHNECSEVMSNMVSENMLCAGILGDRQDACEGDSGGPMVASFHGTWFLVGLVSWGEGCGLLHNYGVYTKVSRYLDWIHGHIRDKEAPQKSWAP
In data set [8] the target is Urokinase-type plasminogen activator (Mus musculus) (UniProt P06869). Put plainly: Inhibition of the intrinsic peri-cellular uPA in mouse CT26 cells assessed as reduction in cell migration at 30 to 100 uM measured every hour by wound healing assay relative to control. It counts as cell-based.
In data set [9] the target is Tissue-type plasminogen activator (Mus musculus, UniProt P11214). Put plainly: Inhibition of mouse tissue-type plasminogen activator preincubated for 15 mins followed by chromogenic substrate addition.
Chain of Tissue-type plasminogen activator (P11214 whole entry, the tested form may be a part): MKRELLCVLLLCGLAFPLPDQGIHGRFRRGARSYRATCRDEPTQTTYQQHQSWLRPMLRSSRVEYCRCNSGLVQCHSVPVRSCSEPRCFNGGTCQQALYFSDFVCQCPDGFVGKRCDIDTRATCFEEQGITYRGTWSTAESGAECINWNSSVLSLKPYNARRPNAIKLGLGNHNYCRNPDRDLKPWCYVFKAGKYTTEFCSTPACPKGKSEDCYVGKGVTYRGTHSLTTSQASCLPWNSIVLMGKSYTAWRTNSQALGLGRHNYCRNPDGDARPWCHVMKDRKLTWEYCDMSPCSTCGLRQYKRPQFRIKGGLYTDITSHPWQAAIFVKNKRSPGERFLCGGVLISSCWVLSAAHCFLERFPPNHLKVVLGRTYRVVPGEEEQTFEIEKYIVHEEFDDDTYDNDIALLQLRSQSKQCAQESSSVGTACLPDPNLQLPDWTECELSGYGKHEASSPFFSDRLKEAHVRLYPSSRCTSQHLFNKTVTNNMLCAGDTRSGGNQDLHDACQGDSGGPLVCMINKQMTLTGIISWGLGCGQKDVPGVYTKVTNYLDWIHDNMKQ
The target of data set [10] is T1, Urokinase-type plasminogen activator. Kind of data set: Inhibition of mouse uPA serine protease domain preincubated for 15 mins followed by chromogenic substrate addition.
Data set [11] relates to CT26. Put plainly: Anti-tumor activity against GFP expressing mouse CT26 cells allografted in Balb/c mouse assessed as tumor growth inhibition at 11.3 mg/kg, ip administered daily for 15 days and measured on day 16 […]. The format is functional. Conditions: read-out: TGI. In outline:
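CT-26 cells implanted subcutaneously in right flank of Balb/c mice; once tumors reached about 150~200 mm3, daily intraperitoneal dosing with peptide or saline for 15 days. Mice sacrificed on Day 16; tumors resected and weighed; tumor growth reduction relative to saline group.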

Data set [12] concerns CT26. Kind of data set: Antimetastatic activity against GFP-fused mouse CT26 cells allografted in Balb/c mouse assessed as reduction genomic DNA of metastatic cells at 1.13 mg/kg, ip administered daily for 15 days by qPCR analysis. The format is functional, organism-based. A digest of the protocol: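 Lung-metastasis model: male Balb/c (~20 g, 6/group) given 10^6 GFP-CT-26 cells iv, then daily ip dosing from Day 1 to 15, killed on Day 16. Total DNA (200 ng) from homogenized lungs went to SYBR Green qPCR (287 bp amplicon, 45 cycles). The standard curve used CT-26 genomic DNA spiked into normal lung DNA at 0.135–100%.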

Data set [13] has as its system CT26. Put plainly: Antimetastatic activity against mouse CT26 cells allografted in Balb/c mouse at 11.3 mg/kg, ip administered daily for 15 days by hematoxylin and eosin staining -based assay. It counts as functional, organism-based. A digest of the protocol: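 Lungs from male Balb/c given 10^6 GFP-CT-26 cells iv, with daily ip dosing on Days 1–15, were harvested on Day 16. Formalin-fixed, paraffin-embedded sections were stained with H&E for histology, with non-implanted lungs as comparison.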

Data set [14] concerns the target T1, Urokinase-type plasminogen activator. Kind of data set: Inhibition of mouse uPA preincubated for 15 mins followed by chromogenic substrate addition.
For data set [15], the system named is CT26. Put plainly: Antimetastatic activity against mouse CT26 cells allografted in Balb/c mouse assessed as prolongation of mouse survival time at 11.3 mg/kg, ip administered daily for 15 days. The format is functional, organism-based.
Data set [16] has as its target T1, Urokinase-type plasminogen activator. Kind of data set: Inhibition of uPA in presence of 75% mouse […] measured immediately. In outline: as §1
The subject of data set [17] is CT26. Kind of data set: Antimetastatic activity against GFP-fused mouse CT26 cells allografted in Balb/c mouse assessed as reduction in tumor nodule numbers at 11.3 mg/kg, ip administered daily for 15 days by fluorescence-based assay. It counts as functional. Conditions: 360 h. A digest of the protocol:
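Lung metastasis model: male Balb/c mice (~20 g, 6/group) given 10^6 GFP-CT-26 cells i.v. with peptide or saline, daily i.p. dosing Day 1–15, sacrificed Day 16. Surface tumor nodules on pleural surfaces counted per lung after soaking in formaldehyde.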

The target of a further data set is Coagulation factor XI (Homo sapiens, UniProt P03951). Kind of data set: Inhibition of human factor 11a preincubated for 15 mins followed by chromogenic substrate addition.
Chain of Coagulation factor XI (P03951 19-387 limits assumed): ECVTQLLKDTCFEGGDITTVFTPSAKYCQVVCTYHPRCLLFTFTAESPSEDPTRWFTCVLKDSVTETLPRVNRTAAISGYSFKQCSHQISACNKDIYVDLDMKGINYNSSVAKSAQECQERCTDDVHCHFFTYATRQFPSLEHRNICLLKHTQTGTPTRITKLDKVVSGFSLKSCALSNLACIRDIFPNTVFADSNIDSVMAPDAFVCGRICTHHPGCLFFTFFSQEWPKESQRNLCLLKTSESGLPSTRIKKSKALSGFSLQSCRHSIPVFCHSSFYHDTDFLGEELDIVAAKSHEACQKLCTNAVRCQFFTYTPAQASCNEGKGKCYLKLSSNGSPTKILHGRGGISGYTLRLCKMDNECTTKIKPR
Chain of Coagulation factor XI (P03951 388-625 limits assumed): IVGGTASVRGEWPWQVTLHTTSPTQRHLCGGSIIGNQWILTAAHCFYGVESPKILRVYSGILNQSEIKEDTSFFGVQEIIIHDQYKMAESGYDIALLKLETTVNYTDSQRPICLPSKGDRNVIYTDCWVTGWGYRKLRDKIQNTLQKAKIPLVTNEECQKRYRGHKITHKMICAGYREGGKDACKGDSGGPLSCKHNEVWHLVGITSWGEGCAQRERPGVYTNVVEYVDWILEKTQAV
Data set [18] deals with CT26. Put plainly: Antimetastatic activity against GFP-fused mouse CT26 cells allografted in Balb/c mouse assessed as reduction in tumor nodule numbers at 1.13 mg/kg, ip administered daily for 15 days by fluorescence-based assay. It counts as functional, organism-based. A digest of the protocol: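 Male Balb/c mice received 10^6 GFP-CT-26 cells iv and daily ip dosing on Days 1–15. On Day 16, pleural-surface tumor nodules per lung were counted after soaking in formaldehyde.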

The record followed here is ChEMBL document CHEMBL4422663, “Suppression of Tumor Growth and Metastases by Targeted Intervention in Urokinase Activity with Cyclic Peptides” (J Med Chem, 2019).

Calls of active or inactive are those of the source. The rule behind the calls is not given here. Positions of bridges follow the written chain, without caps; N, C: chain ends. Residues, ends and D or L forms follow the SMILES beside them.

T1 sequence (P06869 21-178 limits assumed): as the sequence (P06869 21-178 limits assumed) above
T1 sequence (P06869 180-433 limits assumed): as the sequence (P06869 180-433 limits assumed) above

Consider `CC[C@H](C)[C@@H]1NC(=O)[C@H](Cc2ccc(O)cc2)NC(=O)[C@H](CCCNC(=N)N)NC(=O)[C@H](CO)NC(=O)[C@H](Cc2ccc(O)cc2)NC(=O)[C@H](C)NC(=O)[C@@H]2CCCN2C(=O)[C@@H](N)CSSC[C@@H](C(=O)O)NC(=O)CNC1=O` (H-CPAYSRYIGC-OH; disulfide 1-10), for which the result with CT26 [1], in the data set with CT26 [12], in the data set with CT26 [15] and in the data set with CT26 [18] was inactive. Moreover, the inhibitory constant (Ki) on Prothrombin is over 25000 nM; in [2], 340 nM; in data set [7], over 25000 nM; in [9], over 25000 nM; in [10] it was 15.3 nM; in data set [14] it was 6.8 nM. Also, the Ki at Coagulation factor XI was over 25000 nM. Moreover, in data set [3], the Stability entry is given as “Stable”. In addition, the half-inhibitory concentration (IC50) in [4] worked out at 70.7 nM; in [16], 10.1 nM. The results for the inhibition in [5] and in data set [8] were 70 to 80% and 30%, respectively. For the same compound, the concentration at 360 h in [6] came to 100 µM. Moreover, the inhibition in vivo at 11.3 mg/kg in the data set on CT26 [11] worked out at 56.8%; in the data set with CT26 [17], 46.5%. Further, in the data set with CT26 [13], the outcome was Active.

For orientation: Ki means the equilibrium dissociation constant of an inhibitor or competing ligand from its target. The low end stands for higher affinity, the high end for lower affinity. One may read the IC50 as the concentration that inhibits the measured activity by half. By inhibition is commonly meant the relative decrease from the control value, in per cent.
